From ChEMBL document CHEMBL1275531, “Genomewide expression profiling of cryptolepine-induced toxicity in Saccharomyces cerevisiae” (Antimicrob Agents Chemother, 2008)
Calls of active or inactive are those of the source. No cut-off for these calls is given here.

What was measured:
Saccharomyces cerevisiae [1] = assay: Upregulation of HSP26 gene expression in Saccharomyces cerevisiae at 17 uM after 15 hrs by microarray analysis relative to untreated control; assay type: functional
Summary of the method: (§1)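 BY4741Δerg6 cells exposed 15 h to 7.5 or 17 μM; total RNA, 15 μg, used for Cy3/Cy5-dUTP indirect labeling. Arrays prehybridized at 42°C for 45 min, then hybridized in 50% formamide, 5× SSC. Each dose done in duplicate, each RNA hybridized twice with dye swap; treated/untreated fluorescence ratios log-transformed.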

Saccharomyces cerevisiae [2] = assay: Downregulation of FIT3 gene expression in Saccharomyces cerevisiae at 7.5 uM after 15 hrs by qRT-PCR relative to untreated control; assay type: functional
Summary of the method: (§2)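 qRT-PCR used aliquots of the microarray RNA (treated and untreated Δerg6, 7.5 or 17 μM, 15 h) plus two additional biological replicates. Cycling was 95°C 10 min, then 40 cycles of 95°C 15 s and 60°C 1 min, with a dissociation curve. Genomic DNA 10-fold dilution standard curves; no-template and no-enzyme controls in triplicate; relative expression by ΔΔCT.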

Saccharomyces cerevisiae [3] = assay: Downregulation of PHO5 gene expression in Saccharomyces cerevisiae at 7.5 uM after 15 hrs by microarray analysis relative to untreated control; assay type: functional; summary of the method: as §1
Saccharomyces cerevisiae [4] = assay: Downregulation of ARN2 gene expression in Saccharomyces cerevisiae at 7.5 uM after 15 hrs by qRT-PCR relative to untreated control; assay type: functional; summary of the method: as §2
Saccharomyces cerevisiae [5] = assay: Downregulation of TIS11 gene expression in Saccharomyces cerevisiae at 7.5 uM after 15 hrs by qRT-PCR relative to untreated control; assay type: functional; summary of the method: as §2
Saccharomyces cerevisiae [6] = assay: Downregulation of FIT3 gene expression in Saccharomyces cerevisiae at 17 uM after 15 hrs by microarray analysis relative to untreated control; assay type: functional; summary of the method: as §1
Saccharomyces cerevisiae [7] = assay: Cytotoxicity against Saccharomyces cerevisiae; assay type: functional
Summary of the method: (§3)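 Growth assay: strains precultured in YPD at 30°C for 15 h, shaking 250 rpm in the dark, then standardized to OD600 0.05 in the same medium. Grown in triplicate with a range of concentrations (methanol stock, diluted before use) under continuous 4 h treatment; growth read as OD600 and inhibitory concentrations taken from the plots.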

Saccharomyces cerevisiae [8] = assay: Upregulation of FRE2 gene expression in Saccharomyces cerevisiae relative to untreated control; assay type: functional
Summary of the method: (§4)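 Δerg6 cells treated 15 h at 7.5 or 17 μM, with the eight microarray hybridizations pooled. A gene counted as changed when two-tailed Student t test on log-transformed ratios gave P below 0.01 for ratio equal to 1. Genes grouped by GO biological-process category.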

Saccharomyces cerevisiae [9] = assay: Downregulation of ARN2 gene expression in Saccharomyces cerevisiae at 17 uM after 15 hrs by microarray analysis relative to untreated control; assay type: functional; summary of the method: as §1
Saccharomyces cerevisiae [10] = assay: Upregulation of TPS1 gene expression in Saccharomyces cerevisiae at 7.5 uM after 15 hrs by qRT-PCR relative to untreated control; assay type: functional
Summary of the method: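 BY4741Δerg6 yeast (standardized to OD600 0.05 in YPD after 15-h 30°C preculture) grown with cryptolepine (1 mM methanol stock diluted) for 15 h; total RNA extracted, aliquots from microarray samples plus two additional biological replicates used for qRT-PCR: 95°C 10 min, 40 cycles 95°C 15 s/60°C 1 min, dissociation curve; genomic DNA standard curves; relative expression versus untreated by ΔΔCT.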

Saccharomyces cerevisiae [11] = assay: Downregulation of FIT2 gene expression in Saccharomyces cerevisiae relative to untreated control; assay type: functional; summary of the method: as §4
Saccharomyces cerevisiae [12] = assay: Upregulation of HSP26 gene expression in Saccharomyces cerevisiae at 7.5 uM after 15 hrs by qRT-PCR relative to untreated control; assay type: functional; summary of the method: as §2
Saccharomyces cerevisiae [13] = assay: Downregulation of ARN2 gene expression in Saccharomyces cerevisiae at 7.5 uM after 15 hrs by microarray analysis relative to untreated control; assay type: functional; summary of the method: as §1
Saccharomyces cerevisiae [14] = assay: Downregulation of PHO5 gene expression in Saccharomyces cerevisiae at 17 uM after 15 hrs by qRT-PCR relative to untreated control; assay type: functional; summary of the method: as §2
Saccharomyces cerevisiae [15] = assay: Downregulation of ARN2 gene expression in Saccharomyces cerevisiae relative to untreated control; assay type: functional; summary of the method: as §4
Saccharomyces cerevisiae [16] = assay: Downregulation of siderophore transport related gene expression in Saccharomyces cerevisiae; assay type: functional, organism-based; summary of the method: as §4
Saccharomyces cerevisiae [17] = assay: Downregulation of TIS11 gene expression in Saccharomyces cerevisiae at 17 uM after 15 hrs by microarray analysis relative to untreated control; assay type: functional; summary of the method: as §1
Saccharomyces cerevisiae [18] = assay: Cytotoxicity against Saccharomyces cerevisiae JN394 harboring deltarad52 mutant gene after 4 hrs; assay type: functional, organism-based; conditions: JN394, 4 h; summary of the method: as §3
Saccharomyces cerevisiae [19] = assay: Downregulation of FET4 gene expression in Saccharomyces cerevisiae relative to untreated control; assay type: functional; summary of the method: as §4
Saccharomyces cerevisiae [20] = assay: Downregulation of stress response related gene expression in Saccharomyces cerevisiae; assay type: functional, organism-based; conditions: in the assay text read “Upregulation” for “Downregulation”; summary of the method: as §4
Saccharomyces cerevisiae [21] = assay: Downregulation of TIS11 gene expression in Saccharomyces cerevisiae at 17 uM after 15 hrs by qRT-PCR relative to untreated control; assay type: functional; summary of the method: as §2
Saccharomyces cerevisiae [22] = assay: Upregulation of TPS1 gene expression in Saccharomyces cerevisiae at 7.5 uM after 15 hrs by microarray analysis relative to untreated control; assay type: functional; summary of the method: as §1
Saccharomyces cerevisiae [23] = assay: Downregulation of ARN2 gene expression in Saccharomyces cerevisiae at 17 uM after 15 hrs by qRT-PCR relative to untreated control; assay type: functional; summary of the method: as §2
Saccharomyces cerevisiae [24] = assay: Downregulation of FRE1 gene expression in Saccharomyces cerevisiae relative to untreated control; assay type: functional; summary of the method: as §4
Saccharomyces cerevisiae [25] = assay: Downregulation of acid phosphatase activity related gene expression in Saccharomyces cerevisiae; assay type: functional, organism-based; summary of the method: as §4
Saccharomyces cerevisiae [26] = assay: Downregulation of TIS11 gene expression in Saccharomyces cerevisiae at 7.5 uM after 15 hrs by microarray analysis relative to untreated control; assay type: functional; summary of the method: as §1
Saccharomyces cerevisiae [27] = assay: Downregulation of PHO5 gene expression in Saccharomyces cerevisiae at 7.5 uM after 15 hrs by qRT-PCR relative to untreated control; assay type: functional; summary of the method: as §2
Saccharomyces cerevisiae [28] = assay: Downregulation of FRE6 gene expression in Saccharomyces cerevisiae relative to untreated control; assay type: functional; summary of the method: as §4
Saccharomyces cerevisiae [29] = assay: Downregulation of FRE5 gene expression in Saccharomyces cerevisiae relative to untreated control; assay type: functional; summary of the method: as §4
Saccharomyces cerevisiae [30] = assay: Downregulation of fungal type cell wall related gene expression in Saccharomyces cerevisiae; assay type: functional, organism-based; summary of the method: as §4
Saccharomyces cerevisiae [31] = assay: Downregulation of FIT3 gene expression in Saccharomyces cerevisiae relative to untreated control; assay type: functional; summary of the method: as §4
Saccharomyces cerevisiae [32] = assay: Downregulation of FTH1 gene expression in Saccharomyces cerevisiae relative to untreated control; assay type: functional; summary of the method: as §4
Saccharomyces cerevisiae [33] = assay: Downregulation of SIT1 gene expression in Saccharomyces cerevisiae relative to untreated control; assay type: functional; summary of the method: as §4
Saccharomyces cerevisiae [34] = assay: Downregulation of FTR1 gene expression in Saccharomyces cerevisiae relative to untreated control; assay type: functional; summary of the method: as §4
Saccharomyces cerevisiae [35] = assay: Downregulation of FIT3 gene expression in Saccharomyces cerevisiae at 7.5 uM after 15 hrs by microarray analysis relative to untreated control; assay type: functional; summary of the method: as §1
Saccharomyces cerevisiae [36] = assay: Upregulation of HSP26 gene expression in Saccharomyces cerevisiae at 17 uM after 15 hrs by qRT-PCR relative to untreated control; assay type: functional; summary of the method: as §2
Saccharomyces cerevisiae [37] = assay: Downregulation of FIT3 gene expression in Saccharomyces cerevisiae at 17 uM after 15 hrs by qRT-PCR relative to untreated control; assay type: functional; summary of the method: as §2
Saccharomyces cerevisiae [38] = assay: Upregulation of SMF2 gene expression in Saccharomyces cerevisiae relative to untreated control; assay type: functional; summary of the method: as §4
Saccharomyces cerevisiae [39] = assay: Downregulation of PHO5 gene expression in Saccharomyces cerevisiae at 17 uM after 15 hrs by microarray analysis relative to untreated control; assay type: functional; summary of the method: as §1
Saccharomyces cerevisiae [40] = assay: Downregulation of FET3 gene expression in Saccharomyces cerevisiae relative to untreated control; assay type: functional; summary of the method: as §4
Saccharomyces cerevisiae [41] = assay: Downregulation of SMF1 gene expression in Saccharomyces cerevisiae relative to untreated control; assay type: functional; summary of the method: as §4
Saccharomyces cerevisiae [42] = assay: Cytotoxicity against Saccharomyces cerevisiae BY4741 harboring deltaerg6 mutant gene after 4 hrs; assay type: functional, organism-based; conditions: BY4741, 4 h; summary of the method: as §3
Saccharomyces cerevisiae [43] = assay: Upregulation of FET5 gene expression in Saccharomyces cerevisiae relative to untreated control; assay type: functional; summary of the method: as §4
Saccharomyces cerevisiae [44] = assay: Upregulation of HSP26 gene expression in Saccharomyces cerevisiae at 7.5 uM after 15 hrs by microarray analysis relative to untreated control; assay type: functional; summary of the method: as §1
Saccharomyces cerevisiae [45] = assay: Downregulation of glucose catabolic process related gene expression in Saccharomyces cerevisiae; assay type: functional, organism-based; summary of the method: as §4
Saccharomyces cerevisiae [46] = assay: Downregulation of FIT1 gene expression in Saccharomyces cerevisiae relative to untreated control; assay type: functional; summary of the method: as §4
Saccharomyces cerevisiae [47] = assay: Downregulation of ARN1 gene expression in Saccharomyces cerevisiae relative to untreated control; assay type: functional; summary of the method: as §4
Saccharomyces cerevisiae [48] = assay: Downregulation of SMF3 gene expression in Saccharomyces cerevisiae relative to untreated control; assay type: functional; summary of the method: as §4
Saccharomyces cerevisiae [49] = assay: Upregulation of TPS1 gene expression in Saccharomyces cerevisiae at 17 uM after 15 hrs by qRT-PCR relative to untreated control; assay type: functional; summary of the method: as §2
Saccharomyces cerevisiae [50] = assay: Cytotoxicity against Saccharomyces cerevisiae BY4741 harboring deltaerg6 mutant gene at <10 uM after 4 hrs; assay type: functional, organism-based; summary of the method: as §3
Saccharomyces cerevisiae [51] = assay: Upregulation of TPS1 gene expression in Saccharomyces cerevisiae at 17 uM after 15 hrs by microarray analysis relative to untreated control; assay type: functional; summary of the method: as §1

For C[n+]1c2ccccc2cc2[n-]c3ccccc3c21.Cl [CRYPTOLEPINE HYDROCHLORIDE], the “fold change (FC)” value (Saccharomyces cerevisiae [1]) was 3.54, the “fold change (FC)” value (Saccharomyces cerevisiae [2]) was 5.57 and the “fold change (FC)” value (Saccharomyces cerevisiae [3]) was 1.88. For the same compound, the “fold change (FC)” value (Saccharomyces cerevisiae [4]) was 4.06, the “fold change (FC)” value (Saccharomyces cerevisiae [5]) was 3.3 and the “fold change (FC)” value (Saccharomyces cerevisiae [6]) was 2.36. The IC20 (Saccharomyces cerevisiae [7]) was 7.5 µM, the IC40 (Saccharomyces cerevisiae [7]) was 17 µM and the “fold change (FC)” value (Saccharomyces cerevisiae [8]) was 0.13. For the same compound, the “fold change (FC)” value (Saccharomyces cerevisiae [9]) was 3.32, the “fold change (FC)” value (Saccharomyces cerevisiae [10]) was 0.96 and the “fold change (FC)” value (Saccharomyces cerevisiae [11]) was 1.94. The “fold change (FC)” value (Saccharomyces cerevisiae [12]) was 2.49, the “fold change (FC)” value (Saccharomyces cerevisiae [13]) was 2.18 and the “fold change (FC)” value (Saccharomyces cerevisiae [14]) was 2.27. For the same compound, the “fold change (FC)” value (Saccharomyces cerevisiae [15]) was 3.01, the Activity (Saccharomyces cerevisiae [16]) was “Active” and the “fold change (FC)” value (Saccharomyces cerevisiae [17]) was 2.31. For the same compound, the IC50 (Saccharomyces cerevisiae [18]) was 20.3 µM, the “fold change (FC)” value (Saccharomyces cerevisiae [19]) was 1.79 and the Activity (Saccharomyces cerevisiae [20]) was “Active”. For the same compound, the “fold change (FC)” value (Saccharomyces cerevisiae [21]) was 3.46, the “fold change (FC)” value (Saccharomyces cerevisiae [22]) was 1.24 and the “fold change (FC)” value (Saccharomyces cerevisiae [23]) was 4.9. The “fold change (FC)” value (Saccharomyces cerevisiae [24]) was 0.78, the Activity (Saccharomyces cerevisiae [25]) was “Active” and the “fold change (FC)” value (Saccharomyces cerevisiae [26]) was 2.35. For the same compound, the “fold change (FC)” value (Saccharomyces cerevisiae [27]) was 1.73, the “fold change (FC)” value (Saccharomyces cerevisiae [28]) was 0.08 and the “fold change (FC)” value (Saccharomyces cerevisiae [29]) was 1.01. For the same compound, the Activity (Saccharomyces cerevisiae [30]) was “Active”, the “fold change (FC)” value (Saccharomyces cerevisiae [31]) was 3.46 and the “fold change (FC)” value (Saccharomyces cerevisiae [32]) was 0.53. The “fold change (FC)” value (Saccharomyces cerevisiae [33]) was 1.57, the “fold change (FC)” value (Saccharomyces cerevisiae [34]) was 0.49 and the “fold change (FC)” value (Saccharomyces cerevisiae [35]) was 3.3. The “fold change (FC)” value (Saccharomyces cerevisiae [36]) was 3.51, the “fold change (FC)” value (Saccharomyces cerevisiae [37]) was 2.01 and the “fold change (FC)” value (Saccharomyces cerevisiae [38]) was 0.09. For the same compound, the “fold change (FC)” value (Saccharomyces cerevisiae [39]) was 2.05, the “fold change (FC)” value (Saccharomyces cerevisiae [40]) was 1.11 and the “fold change (FC)” value (Saccharomyces cerevisiae [41]) was 0.35. The IC50 (Saccharomyces cerevisiae [42]) was 25 µM, the “fold change (FC)” value (Saccharomyces cerevisiae [43]) was 0.8 and the “fold change (FC)” value (Saccharomyces cerevisiae [44]) was 2.09. For the same compound, the Activity (Saccharomyces cerevisiae [45]) was “Active”, the “fold change (FC)” value (Saccharomyces cerevisiae [46]) was 2.13 and the “fold change (FC)” value (Saccharomyces cerevisiae [47]) was 1.07. For the same compound, the “fold change (FC)” value (Saccharomyces cerevisiae [48]) was 1.24, the “fold change (FC)” value (Saccharomyces cerevisiae [49]) was 1.03 and the Activity (Saccharomyces cerevisiae [50]) was “Active”. The “fold change (FC)” value (Saccharomyces cerevisiae [51]) was 1.01.
